# Shown are actives, neighbours in structure and some others; about 3.5% of the full set was active somewhere.
# PAFAH1B2 inh: blocks human PAF acetylhydrolase 1b catalytic subunit 2. P68402. recombinant PAFAH1B2, FP-rhodamine activity probe, fluorescence polarization. inhibition, % at 3.39 µM. 340,000 tested, 1.2% active;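 active means inhibition above the mean of all tested compounds plus 3 SD, cut at about 24% in these data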;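 further: 0% = enzyme with DMSO and 100% = wells lacking PAFAH1B2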
# Target sequence (P68402 whole entry, looked up): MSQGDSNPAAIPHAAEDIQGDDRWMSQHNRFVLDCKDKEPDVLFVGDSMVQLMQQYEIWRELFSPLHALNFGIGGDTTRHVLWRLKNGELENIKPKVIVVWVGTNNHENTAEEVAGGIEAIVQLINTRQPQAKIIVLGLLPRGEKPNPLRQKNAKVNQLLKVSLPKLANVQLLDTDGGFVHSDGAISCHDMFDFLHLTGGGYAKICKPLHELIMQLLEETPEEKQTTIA
# Apaf1 inhib: blocks human Apaf-1 apoptosome activity | inhibition, % at 20 µM | reconstituted apoptosome caspase-3 activity, DEVD-Rh110 fluorescence | O14727 | 330,000 tested, 0.71% active; active means inhibition of at least 40% at 20 µM;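 further: plate controls were DMSO wells for no effect and DEVD-CHO caspase inhibitor wells for full effect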
#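 Material: reconstituted apoptosome with Apaf-1, cytochrome c, caspase-9, procaspase-3, dATP. Technique: Rh110 fluorescence intensity. Buffer or medium: pH 7.5 Hepes buffer with CHAPS, BSA, DTT. Times: 30 min plus 50 min, RT.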
# PAFAH2 FP inh: PAFAH2 (human) inhibition; recombinant PAFAH2, FP-rhodamine activity probe, fluorescence polarization; Q99487; inhibition, % at 3.39 µM; 340,000 tested, 0.99% active; AID 492956;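 active means inhibition above the mean over all tested compounds plus 3 SD, cut at about 30% in these data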;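 further: inhibitors block probe labeling of enzyme so polarization drops; 0% = enzyme with DMSO and 100% = wells lacking PAFAH2 protein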
# PREPL inh: human PREPL enzyme inhibition; Q4J6C6; recombinant PREPL, fluorescence polarization activity-based probe; inhibition, % at 5.96 µM; 320,000 tested, 0.68% active; in the data active means inhibition above about 43%;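 further: 0% = enzyme with DMSO and 100% = wells lacking enzyme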
# PAFAH1B3 FP inh: PAFAH1B3 (human) inhibition | Q15102 | inhibition, % at 3.39 µM | 340,000 tested, 0.28% active | recombinant PAFAH1B3, FP-rhodamine probe, fluorescence polarization;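 active means inhibition above the screen-wide average of all tested compounds plus 3 SD, cut at about 25% in these data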;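 further: 0% = enzyme with DMSO only and 100% = wells lacking PAFAH1B3 protein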
# Target sequence (Q15102 whole entry, looked up): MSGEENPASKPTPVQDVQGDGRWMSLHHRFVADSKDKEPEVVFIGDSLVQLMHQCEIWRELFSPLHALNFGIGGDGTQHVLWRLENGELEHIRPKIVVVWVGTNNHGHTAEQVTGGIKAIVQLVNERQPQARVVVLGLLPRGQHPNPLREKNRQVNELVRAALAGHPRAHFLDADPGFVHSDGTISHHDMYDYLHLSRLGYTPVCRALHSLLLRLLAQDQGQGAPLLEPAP
# pPAFAH FP inh: pPAFAH (human) enzyme inhibition; Q13093; 330,000 tested, 1.5% active; inhibition, % at 3.39 µM; recombinant pPAFAH, FP-rhodamine probe fluorescence polarization;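 active means inhibition above the mean inhibition across the screen plus 3 SD, cut at about 25% in these data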;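 further: inhibitors block binding of the rhodamine activity-based probe so polarization drops; 0% = enzyme with DMSO and 100% = wells lacking pPAFAH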
# pPAFAH confirm: pPAFAH (human) inhibition, confirmed | shares compounds with pPAFAH FP inh | recombinant pPAFAH, FP-Rh probe fluorescence polarization | inhibition, % at 3.39 µM | 2,300 tested, 72% active;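 active means mean inhibition of the triplicate above the hit cutoff set for the earlier primary screen, cut at about 25% in these data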;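 further: 0% = enzyme with DMSO and 100% = wells lacking pPAFAH enzyme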
# * marks the source's active call; other numbers are inactive results; . = no result shown.
SMILES,PAFAH1B2 inh,Apaf1 inhib,PAFAH2 FP inh,PREPL inh,PAFAH1B3 FP inh,pPAFAH FP inh,pPAFAH confirm
Fc1ccc(Nc2nc(N3CCOCC3)c3ccccc3n2)cc1,2.1,18.5,7.1,15.0,6.6,3.5,.
O=C(NCCC(=O)N(CCc1ccccc1)Cc1ccccc1)c1ccccc1Cl,-1.8,31.3,4.7,-3.7,4.1,46.0*,0.9
COc1ccc(CNC(=O)N2CCN(c3ccccc3OC)CC2)cc1,4.3,0.5,-1.6,11.8,8.5,1.4,.
CCOc1ccc(S(=O)(=O)Nc2ccc(C(=O)NNC(=O)c3ccncc3)cc2)cc1,4.8,5.2,3.3,25.3,10.6,7.2,.
Cc1c(C(=O)NCC2CCCO2)oc2ccc(Br)cc12 (centres undefined),8.3,11.4,-2.9,20.7,7.4,7.2,.
CC(C)N=c1scc(-c2ccco2)n1/N=C/c1ccc(O)c(O)c1,1.2,-8.7,3.9,10.3,5.9,64.3*,69.0*
Cc1cccc(-n2nc3c(c2NC(=O)c2ccco2)CS(=O)C3)c1C (centres undefined),1.8,5.3,10.2,15.7,11.2,-1.3,.
Cc1csc(=O)n1CCC(=O)OC(C)C(=O)NCc1ccccc1 (centres undefined),5.4,-0.1,1.1,-1.2,4.2,-0.2,.
Cc1nc2ccc(F)cc2cc1C(=O)Nc1ccc(Cl)c(Cl)c1,-0.3,.,-10.1,0.9,-6.3,42.2*,1.6
CC1=NN(c2ccccc2)C(=O)/C1=C/c1c(O)n(-c2ccc(F)c(Cl)c2)[nH]c1=O,.,19.9,.,30.9,.,74.7*,47.0*
CC(C)c1nnc(NC(=O)CCC(=O)NCc2ccc(F)cc2)s1,2.4,-5.8,-6.9,-3.8,-0.2,3.8,.
Cc1ccc(NS(=O)(=O)c2ccc3[nH]c(=O)oc3c2)c(C)c1,6.7,-14.3,1.4,2.0,-2.2,74.6*,70.5*
COc1cc(/C=N/Nc2ccc([N+](=O)[O-])cc2S(=O)(=O)N2CCOCC2)cc(OC)c1OC,3.0,-16.8,5.3,-0.5,9.2,3.6,.
N#C/C=C1/NC(=O)c2ccccc2S1,-1.9,-25.7,-2.2,11.8,3.8,56.6*,5.3
CCOc1ccccc1-n1ccn(CC(=O)Nc2ccc(Br)cc2F)c(=O)c1=O,3.9,3.1,5.2,.,6.9,.,.
N=C1/C(=C\c2ccc(-c3cccc(Cl)c3)o2)C(=O)N=C2SC=C(c3ccccc3)N12,2.6,22.7,-15.0,12.5,2.4,42.7*,39.6*
N#CCc1nn2c3c(cnc2c1C#N)C(=O)CCC3,3.0,15.9,0.6,31.5,11.5,52.7*,3.5
CCc1cc2c(-c3ccccc3)cc(=O)oc2cc1OCC(C)=O,3.2,18.0,-4.2,-2.2,10.0,15.2,.
COc1ccc(-c2csc(NC(=O)c3ccccc3NS(=O)(=O)c3ccc(C)cc3)n2)cc1,14.6,14.8,35.8*,21.4,6.0,39.0*,49.1*
S=c1[nH]nc(C2COc3ccccc3O2)o1 (centres undefined),3.0,0.8,-3.9,-0.2,-6.0,44.3*,4.5
N#Cc1ccc(Nc2nc(-c3ccc(O)cc3O)cs2)cc1C(F)(F)F,11.0,15.4,9.1,26.0,25.5*,35.2*,26.8*
CSc1nsc(/C=C/Nc2ccc(O)cc2C)c1C#N,12.1,6.9,22.1,23.9,13.6,48.0*,9.4
CCOC(=O)c1c(Nc2ccc(Cl)cc2)sc(/C=C2\C=Nc3ccccc32)c1O,0.3,13.6,-5.9,15.3,-12.1,3.4,.
Cc1ccc(S(=O)(=O)N2CCOCC2)cc1NC(=O)COC(=O)c1ccc(Cl)nc1,2.6,-2.4,6.9,4.1,5.6,5.0,.
Nc1ccc2nc(-c3ccccc3)[nH]c2c1,5.8,29.5,9.9,11.7,6.4,3.9,.
O=C(Nc1ccc(S(=O)(=O)Nc2ccccc2)cc1)C1COc2ccccc2O1 (centres undefined),-5.7,13.9,-7.5,-5.3,5.8,40.0*,35.3*
CNC(=O)c1ccc(-c2sc3nc(N4CCOCC4)c4c(c3c2N)CC(C)(C)OC4)o1,8.5,7.8,-1.3,14.1,9.0,3.5,.
O=C1/C(=C/c2ccco2)Oc2c1ccc(O)c2CN1CCCCC1,4.4,9.6,9.9,-0.9,17.0,36.6*,7.7
